From PubChem BioAssay
FLuc inh counter – Photinus pyralis luciferase inhibition counter-screen; 1.5% of 200,000 active; ATPLite firefly luciferase biochemical luminescence, 10 min; inhibition, % at 10 µM; P08659;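 active = inhibition above about 50% when tested at 10 µM, limit read from the data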
Target sequence (P08659 whole entry, looked up): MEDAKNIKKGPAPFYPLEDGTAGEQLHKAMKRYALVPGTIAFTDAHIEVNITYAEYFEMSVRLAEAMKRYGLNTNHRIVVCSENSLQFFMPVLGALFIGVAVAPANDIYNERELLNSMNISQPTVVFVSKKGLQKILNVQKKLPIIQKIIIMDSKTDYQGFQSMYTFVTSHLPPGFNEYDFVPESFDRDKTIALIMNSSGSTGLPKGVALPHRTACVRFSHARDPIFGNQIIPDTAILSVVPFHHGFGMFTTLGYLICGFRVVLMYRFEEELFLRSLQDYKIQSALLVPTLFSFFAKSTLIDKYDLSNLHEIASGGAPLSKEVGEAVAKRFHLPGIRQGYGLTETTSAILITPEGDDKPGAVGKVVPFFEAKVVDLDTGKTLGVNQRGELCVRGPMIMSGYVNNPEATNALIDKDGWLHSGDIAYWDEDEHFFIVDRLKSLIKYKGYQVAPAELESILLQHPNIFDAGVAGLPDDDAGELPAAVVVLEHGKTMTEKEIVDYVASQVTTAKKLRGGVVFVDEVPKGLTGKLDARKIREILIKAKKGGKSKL
NF-kB neuron act – NF-kB expression increase, human neuronal cells; NF-kB reporter expression; stronger effect = higher value; fold change at 12.5 µM; 1.6% of 190,000 active; AID 1239; in the data active = fold change above about 3.3
APP 5'UTR act – APP 5'UTR luciferase reporter activation | activation, % at 2 µM | SH-SY5Y APP 5'UTR luciferase reporter, luminescence; zero percent = DMSO vehicle wells | 1% of 190,000 active;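 active = activation above a set limit, based on mean plus 3 SD of controls, cut at about 140% in these data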
APP 5UTR inh – APP translation inhibition | SH-SY5Y APP 5'UTR-luciferase reporter, luminescence | inhibition, % at 2 µM | 0.82% of 190,000 active | AID 1285;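 active = inhibition above a set limit, derived from the sample mean plus 3 SD, cut at about 45% in these data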
STAT1 act – STAT1 signaling activation; activation (% of control), % at 5.5 µM; NIH 3T3 STAT1-luciferase reporter, IFN-gamma, luminescence; 100% = IFN-gamma alone, no compound; 2.6% of 200,000 active; AID 932;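 active = activation above the screen-wide mean activation plus 3 SD, cut at about 130% in these data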;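 also: raw ratio to IFN-gamma control signal so 100% means no change and 0% no light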
FLuc stim CS – affects firefly luciferase, flagging false hits in luciferase stimulation screens; activation factor at 10 µM; P08659; 200,000 tested, under 10 active; ATPlite luciferase biochemical, luminescence, 10 min; 0 = ATP-free wells, 1 = DMSO control;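 active = luciferase activation factor, scaled between plate controls, of at least 2 with compound at 10 µM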
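Assay system: Luciferase/luciferin detection reagent, cell-free biochemical luciferase assay / Also added: ATP substrate / Schedule: 10 min at ambient temperature / Measured by: luminescence measurement of luciferase light output / Benchmarks: low control with PBS replacing ATP, high control enzyme plus ATP without compound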
STAT1 activ conf – confirmation of STAT1 signaling activators; shares compounds with STAT1 act; NIH 3T3 STAT1-luciferase reporter, IFN-gamma potentiation, luminescence; 100% = IFN-gamma EC80 alone, no compound; activation (% of control), % at 5.7 µM; 97% of 1,200 active; AID 1262;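 active = activation above a set limit carried over from the earlier primary STAT1 screen, cut at about 140% in these data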;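 also: simple ratio to median IFN-gamma plus DMSO wells so 0% means no light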
NFkB act STAT1ct – NF-kappaB activation in STAT1 activator counter-screen. shares compounds with STAT1 act. HEK293T NF-kB luciferase reporter, TNF-alpha stimulated, luminescence; 100% = TNF-alpha with vehicle only. activation (% of control), % at 5.7 µM. 43% of 1,200 active. AID 1306;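 active = activation above the mean of solvent-only control wells plus 3 SD, set per campaign, cut at about 130% in these data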;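 also: TNF-alpha given at a submaximal dose yielding about 80% of full reporter signal; values are well signal over median control so 100% means no change and 0% no light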
STAT3 act STAT1c – human STAT3 activation in STAT1 activator counter-screen | shares compounds with STAT1 act | U3A cells STAT3-luciferase reporter, IL-6, luminescence; cells lack STAT1; 100 = IL-6 alone, no compound effect | activation (% of control), % at 5.7 µM | 46% of 1,200 active | AID 1316;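 active = activation above the solvent-only control well mean plus 3 SD, set per plate batch, cut at about 110% in these data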;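 also: 0% = no luminescence and 100% = median IL-6 plus DMSO wells; higher means more STAT3 reporter activation so hits are non-selective activators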
Numbers without * were called inactive. Hits are enriched below; roughly 4.8% of the tested compounds scored in any of these assays.

How did CSc1nc2ccc(NC(=O)c3ccc(Cl)s3)cc2s1 do in these assays?
FLuc inh counter: 6.5; NF-kB neuron act: 1.47; APP 5'UTR act: 137.7*; APP 5UTR inh: -137.7; STAT1 act: 186.0*; FLuc stim CS: 0.9; STAT1 activ conf: 180.6*; NFkB act STAT1ct: 140.3*; STAT3 act STAT1c: 104.2

How did COc1cc(/C=N/O)ccc1OCc1ccccc1Cl do in these assays?
FLuc inh counter: 36.9; NF-kB neuron act: 7.24*; APP 5'UTR act: 186.1*; APP 5UTR inh: -186.2; STAT1 act: 181.8*; FLuc stim CS: 0.6; STAT1 activ conf: 191.1*; NFkB act STAT1ct: 125.0; STAT3 act STAT1c: 120.5*

Results for Cc1ccc(CSCC(=O)N2CCOCC2)cc1 ?
FLuc inh counter: 0.6; NF-kB neuron act: 1.31; APP 5'UTR act: -7.5; APP 5UTR inh: 7.5; STAT1 act: 108.0; FLuc stim CS: 1

Results for CCc1c(C)sc(NC(=O)/C=C/C(=O)O)c1C(N)=O ?
FLuc inh counter: -4.2; NF-kB neuron act: 0.9; APP 5'UTR act: 0.2; APP 5UTR inh: -0.2; STAT1 act: 96.1; FLuc stim CS: 1

Results for COc1ccc(OC)c(Nc2ncnc3c2cnn3-c2ccccc2)c1 ?
FLuc inh counter: -3.0; NF-kB neuron act: 1.68; APP 5'UTR act: 14.3; APP 5UTR inh: -14.3; STAT1 act: 107.2; FLuc stim CS: 1

How did CC(=O)Nc1cccc(/C(C)=N/Nc2nc3ccccc3s2)c1 do in these assays?
FLuc inh counter: 5.3; NF-kB neuron act: 1.09; APP 5'UTR act: 159.6*; APP 5UTR inh: -159.6; STAT1 act: 198.0*; FLuc stim CS: 0.9; STAT1 activ conf: 199.9*; NFkB act STAT1ct: 139.2*; STAT3 act STAT1c: 122.0*

How did COc1ccc(-c2ccn(-c3cccc(F)n3)n2)cc1 do in these assays?
FLuc inh counter: 2.4; NF-kB neuron act: 0.87; APP 5'UTR act: 138.3*; APP 5UTR inh: -138.3; STAT1 act: 153.8*; FLuc stim CS: 1; STAT1 activ conf: 177.8*; NFkB act STAT1ct: 132.5; STAT3 act STAT1c: 122.3*

What do the screens show for `CCN(CC)S(=O)(=O)c1cccc(NC(=O)COC(=O)CCC(=O)c2ccc(F)cc2)c1`?
FLuc inh counter: -2.0; NF-kB neuron act: 0.77; APP 5'UTR act: 6.4; APP 5UTR inh: -6.4; STAT1 act: 98.8; FLuc stim CS: 1

Results for NC(=O)c1ccsc1NC(=O)c1coc2ccccc2c1=O ?
FLuc inh counter: 70.8*; NF-kB neuron act: 2.16; APP 5'UTR act: 166.9*; APP 5UTR inh: -166.9; STAT1 act: 166.1*; FLuc stim CS: 0.3; STAT1 activ conf: 217.2*; NFkB act STAT1ct: 129.8; STAT3 act STAT1c: 112.6*

How did COc1ccccc1-c1noc(-c2ccccc2)n1 do in these assays?
FLuc inh counter: 44.2; NF-kB neuron act: 5.58*; APP 5'UTR act: 125.0; APP 5UTR inh: -125.0; STAT1 act: 176.1*; FLuc stim CS: 0.6; STAT1 activ conf: 212.6*; NFkB act STAT1ct: 141.5*; STAT3 act STAT1c: 116.2*

What do the screens show for `O=C(Nc1ccc2c(c1)OCCO2)c1cccs1`?
FLuc inh counter: 69.6*; NF-kB neuron act: 5.23*; APP 5'UTR act: 142.1*; APP 5UTR inh: -142.1; STAT1 act: 152.9*; FLuc stim CS: 0.3; STAT1 activ conf: 172.9*; NFkB act STAT1ct: 125.2; STAT3 act STAT1c: 107.6

What do the screens show for `Cc1ccc(-c2ccc(SCC(=O)NCC3CCCO3)nn2)cc1` (stereo not given)?
FLuc inh counter: 30.4; NF-kB neuron act: 1.3; APP 5'UTR act: 2.3; APP 5UTR inh: -2.3; STAT1 act: 102.0; FLuc stim CS: 0.7

How did CCOc1ccccc1-c1nc(-c2ccc(C)nc2OC)no1 do in these assays?
FLuc inh counter: 16.1; NF-kB neuron act: 2.18; APP 5'UTR act: 79.7; APP 5UTR inh: -79.7; STAT1 act: 152.8*; FLuc stim CS: 0.8; STAT1 activ conf: 167.2*; NFkB act STAT1ct: 132.8; STAT3 act STAT1c: 113.6*

What do the screens show for `CCCC12CN3CC(C)(CN(C1)C3c1ccco1)C2=O` (stereo not given)?
FLuc inh counter: -3.0; NF-kB neuron act: 1.23; APP 5'UTR act: 8.7; APP 5UTR inh: -8.7; STAT1 act: 96.4; FLuc stim CS: 1

How did O=c1/c(=C/c2ccccn2)sc2nc3ccccc3n12 do in these assays?
FLuc inh counter: 76.2*; NF-kB neuron act: 4.79*; APP 5'UTR act: 66.3; APP 5UTR inh: -66.3; STAT1 act: 183.9*; FLuc stim CS: 0.2; STAT1 activ conf: 288.9*; NFkB act STAT1ct: 138.0*; STAT3 act STAT1c: 158.3*

What do the screens show for `C=CCNc1nc(-c2ccc(Cl)cc2)cs1`?
FLuc inh counter: 41.5; NF-kB neuron act: 7.48*; APP 5'UTR act: 165.8*; APP 5UTR inh: -165.8; STAT1 act: 182.0*; FLuc stim CS: 0.6; STAT1 activ conf: 214.6*; NFkB act STAT1ct: 140.5*; STAT3 act STAT1c: 98.6

What do the screens show for `O=C(c1ccc(-c2cccc(Cl)c2Cl)o1)N1CCOCC1`?
FLuc inh counter: 29.4; NF-kB neuron act: 4.54*; APP 5'UTR act: 108.5; APP 5UTR inh: -108.5; STAT1 act: 162.4*; FLuc stim CS: 0.7; STAT1 activ conf: 200.6*; NFkB act STAT1ct: 143.2*; STAT3 act STAT1c: 114.5*

What do the screens show for `CC1CC1c1ccc(/C=C(\C#N)C(=O)Nc2ccccc2Cl)o1` (stereo not given)?
FLuc inh counter: 3.3; NF-kB neuron act: 0.97; APP 5'UTR act: 26.5; APP 5UTR inh: -26.5; STAT1 act: 125.9; FLuc stim CS: 1

Results for Cc1ccc(Nc2ncnc3c2oc2ccccc23)cc1 ?
FLuc inh counter: 8.6; NF-kB neuron act: 5.42*; APP 5'UTR act: 152.4*; APP 5UTR inh: -152.4; STAT1 act: 171.2*; FLuc stim CS: 0.9; STAT1 activ conf: 231.3*; NFkB act STAT1ct: 154.9*; STAT3 act STAT1c: 116.6*

Results for Cc1cccc(-c2cc(N)n(-c3ccccc3)n2)c1 ?
FLuc inh counter: 72.5*; NF-kB neuron act: 5.48*; APP 5'UTR act: 152.4*; APP 5UTR inh: -152.4; STAT1 act: 173.9*; FLuc stim CS: 0.3; STAT1 activ conf: 185.2*; NFkB act STAT1ct: 144.8*; STAT3 act STAT1c: 112.8*

What do the screens show for `C=C(C)CSc1nncn1/N=C/c1ccc(OC)cc1`?
FLuc inh counter: 3.7; NF-kB neuron act: 2.46; APP 5'UTR act: 33.2; APP 5UTR inh: -33.2; STAT1 act: 153.3*; FLuc stim CS: 1; STAT1 activ conf: 165.4*; NFkB act STAT1ct: 129.6; STAT3 act STAT1c: 128.4*
